Results as given in paper PMC4878416 (Diabetes, 2016).
pIC50: −log10 of the molar value.

Legend:
[1] = tested on: endogenous NSG pancreatic islets β-cells; experiment: β-cell proliferation in endogenous pancreatic islets of NSG mice; type: in vivo, mouse; conditions: 0.25 mg/kg/BW i.p. twice a week for 3 weeks, vs nontreated or sham-operated mice
In short: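 Pancreata came from human islet-grafted NSG mice dosed i.p. with test compound (0.25 mg/kg, 50% DMSO) or vehicle twice weekly for 3 weeks. Mice then received BrdU 100 mg/kg i.p. for 3 days and were killed 6 h after the final injection. Sections were stained for insulin, BrdU and DAPI, and BrdU+ β-cells were quantified; n = 4; mean ± SEM; unpaired t test.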

CLK4 = CLK4 (Homo sapiens, UniProt Q9HAZ1); experiment: Human kinome profiling, CLK4; type: biochemical
In short: (§1)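 Human kinases profiled by commercial providers under their standard protocols; ATP within 15 μmol/L of the apparent KM for each enzyme.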

[2] = tested on: p27KIP phosphorylation (S10); experiment: Western blot of p27KIP phosphorylation; type: cell-based, rat; conditions: INS-1E cells, 24 or 48 h, 10 μmol/L harmine or 0.5 μmol/L 5-IT
In short: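 Cells were treated after overnight attachment and lysed in RIPA buffer. Western blots were probed for p27KIP S10 phosphorylation, with actin as loading control.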

CLK3 = CLK3 (Homo sapiens, UniProt P49761); experiment: Human kinome profiling, CLK3; type: biochemical
In short: as §1

[3] = tested on: liver, adipose, muscle and kidney tissue; experiment: Proliferation; type: in vivo, mouse; conditions: 3-week treatment, 0.25 mg/kg/BW i.p.
In short: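 Male NSG mice (8–10 weeks old) carried human islet kidney-capsule grafts. From 1 week post-graft they received test compound i.p. at 0.25 mg/kg in 50% DMSO or vehicle, twice weekly for 3 weeks. BrdU was then given at 100 mg/kg i.p. for 3 days, and mice were killed 6 h after the last dose. BrdU+ nuclei were counted in liver and muscle (≥3,000 cells) and in visceral/subcutaneous adipose (1,000–2,000 cells).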

[4] = tested on: human islet cells (all cell types); experiment: Proliferation of other cell types in the heterogeneous human islet cell culture; type: cell-based
CLK2 = CLK2 (Homo sapiens, UniProt P49760); experiment: Human kinome profiling, CLK2; type: biochemical
In short: as §1

intact human islets = type: cell-based; conditions: intact islets of three donors, 1 μmol/L, 6 days
In short: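 Intact islets from three donors received DMSO or 1 μmol/L test compound for 6 days, and expression was averaged geometrically. Fold changes were regressed by five-dimensional least squares against published expression data from sorted α, β, acinar, large-duct, small-duct and uncharacterised islet cells to estimate cell-mass changes. Significance was assessed by randomising the assignment of sorted replicate samples to cell types.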

human β-cells = type: in vivo; conditions: 0.25 mg/kg/BW i.p. twice a week for 3 weeks, vs vehicle
In short: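 NSG mice (male, 8–10 weeks old) were grafted with 1,000 IEQ of human islets under the kidney capsule. From 1 week post-graft they received test compound (0.25 mg/kg i.p., 50% DMSO) or vehicle twice weekly for 3 weeks, followed by BrdU 100 mg/kg i.p. for 3 days and sacrifice at 6 h. Graft sections were co-stained for insulin or PDX-1 with BrdU, Ki67 or pHH3. 1,000–2,000 β-cells were counted per animal; n = 3–4; mean ± SEM; unpaired t test.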

DYRK1A = DYRK1A (Homo sapiens, UniProt Q13627); experiment: Human kinome profiling, DYRK1A; type: biochemical; conditions: 100 nmol/L
primary rat neurons = experiment: Proliferation of primary rat neurons in culture; type: cell-based
DYRK3 = molecular target: T1, DYRK3 (Homo sapiens, UniProt O43781); experiment: Human kinome profiling, DYRK3; type: biochemical
T1 sequence (O43781 1-588): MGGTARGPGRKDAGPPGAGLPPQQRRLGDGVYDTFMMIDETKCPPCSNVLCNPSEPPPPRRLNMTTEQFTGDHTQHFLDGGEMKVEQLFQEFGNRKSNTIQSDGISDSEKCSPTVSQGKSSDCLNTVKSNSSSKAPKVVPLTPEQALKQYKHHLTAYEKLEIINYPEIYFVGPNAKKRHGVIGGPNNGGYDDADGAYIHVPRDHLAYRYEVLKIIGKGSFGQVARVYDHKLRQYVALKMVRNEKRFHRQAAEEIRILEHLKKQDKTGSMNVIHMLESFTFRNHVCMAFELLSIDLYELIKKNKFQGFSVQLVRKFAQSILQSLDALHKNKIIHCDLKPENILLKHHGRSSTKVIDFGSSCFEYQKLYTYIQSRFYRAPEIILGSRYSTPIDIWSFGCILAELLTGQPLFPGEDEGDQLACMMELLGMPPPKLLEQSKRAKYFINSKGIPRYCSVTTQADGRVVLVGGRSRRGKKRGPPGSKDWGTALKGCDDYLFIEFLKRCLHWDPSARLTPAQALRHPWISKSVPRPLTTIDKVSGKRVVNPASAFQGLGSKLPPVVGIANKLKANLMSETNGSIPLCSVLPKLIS
In short: as §1

[5] = tested on: α-cells of endogenous mouse pancreas; experiment: α-cell proliferation in endogenous mouse pancreas; type: in vivo; conditions: 0.25 mg/kg/BW i.p. twice a week for 3 weeks
DYRK4 = molecular target: T2, DYRK4 (Homo sapiens, UniProt Q9NR20); experiment: Human kinome profiling, DYRK4; type: biochemical
T2 sequence (Q9NR20 1-520): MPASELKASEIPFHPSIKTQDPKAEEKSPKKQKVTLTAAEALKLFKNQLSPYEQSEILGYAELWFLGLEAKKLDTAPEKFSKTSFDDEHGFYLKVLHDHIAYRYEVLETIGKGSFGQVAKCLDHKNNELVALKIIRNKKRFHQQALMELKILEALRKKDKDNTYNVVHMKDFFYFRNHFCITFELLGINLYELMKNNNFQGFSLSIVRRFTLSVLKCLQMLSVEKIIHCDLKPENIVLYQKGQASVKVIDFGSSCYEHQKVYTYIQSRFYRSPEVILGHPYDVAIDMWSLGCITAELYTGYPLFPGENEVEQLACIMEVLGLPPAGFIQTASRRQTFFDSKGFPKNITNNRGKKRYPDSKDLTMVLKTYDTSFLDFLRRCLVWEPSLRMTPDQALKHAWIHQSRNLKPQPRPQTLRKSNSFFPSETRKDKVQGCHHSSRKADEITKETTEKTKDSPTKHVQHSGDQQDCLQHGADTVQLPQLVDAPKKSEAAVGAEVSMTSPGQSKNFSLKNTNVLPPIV
In short: as §1

Chain of CLK4 (Q9HAZ1 whole entry): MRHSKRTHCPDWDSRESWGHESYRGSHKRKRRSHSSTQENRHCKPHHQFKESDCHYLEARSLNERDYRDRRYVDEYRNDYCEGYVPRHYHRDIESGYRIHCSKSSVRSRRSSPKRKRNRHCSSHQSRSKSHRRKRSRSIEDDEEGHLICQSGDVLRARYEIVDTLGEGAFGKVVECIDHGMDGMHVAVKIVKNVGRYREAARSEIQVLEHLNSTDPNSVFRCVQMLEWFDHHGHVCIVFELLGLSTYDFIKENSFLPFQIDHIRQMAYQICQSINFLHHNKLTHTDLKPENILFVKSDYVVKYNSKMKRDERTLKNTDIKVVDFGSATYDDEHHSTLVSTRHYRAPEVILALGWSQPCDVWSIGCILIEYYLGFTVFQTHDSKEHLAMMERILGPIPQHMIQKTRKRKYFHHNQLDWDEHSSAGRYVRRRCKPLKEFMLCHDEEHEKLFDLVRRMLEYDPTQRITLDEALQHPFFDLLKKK
Chain of CLK2 (P49760 whole entry): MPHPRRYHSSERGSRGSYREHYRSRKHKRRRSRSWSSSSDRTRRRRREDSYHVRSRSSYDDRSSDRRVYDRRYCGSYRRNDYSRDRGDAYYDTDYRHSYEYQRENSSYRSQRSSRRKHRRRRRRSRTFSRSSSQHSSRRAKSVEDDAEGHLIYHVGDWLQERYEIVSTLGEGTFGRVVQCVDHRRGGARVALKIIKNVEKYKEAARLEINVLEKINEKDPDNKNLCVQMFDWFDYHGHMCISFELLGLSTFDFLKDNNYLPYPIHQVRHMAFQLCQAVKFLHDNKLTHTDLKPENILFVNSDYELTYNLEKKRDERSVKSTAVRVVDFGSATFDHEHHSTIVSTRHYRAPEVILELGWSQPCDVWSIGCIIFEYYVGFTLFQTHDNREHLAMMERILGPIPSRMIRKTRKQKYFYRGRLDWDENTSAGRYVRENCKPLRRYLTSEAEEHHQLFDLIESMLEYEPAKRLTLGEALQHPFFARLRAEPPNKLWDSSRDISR
Chain of CLK3 (P49761 whole entry): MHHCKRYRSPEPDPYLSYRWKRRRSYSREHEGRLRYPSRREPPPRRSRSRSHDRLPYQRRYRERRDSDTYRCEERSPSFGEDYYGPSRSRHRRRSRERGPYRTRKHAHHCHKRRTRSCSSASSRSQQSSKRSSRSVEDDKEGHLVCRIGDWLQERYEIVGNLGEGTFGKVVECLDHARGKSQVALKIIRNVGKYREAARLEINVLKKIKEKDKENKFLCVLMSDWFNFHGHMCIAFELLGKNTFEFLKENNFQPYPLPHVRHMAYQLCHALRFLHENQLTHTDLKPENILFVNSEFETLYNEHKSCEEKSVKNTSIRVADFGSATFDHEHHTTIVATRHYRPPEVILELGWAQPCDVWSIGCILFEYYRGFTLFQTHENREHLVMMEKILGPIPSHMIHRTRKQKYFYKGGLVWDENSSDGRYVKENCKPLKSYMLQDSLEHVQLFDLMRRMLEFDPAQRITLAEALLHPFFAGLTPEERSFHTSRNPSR

Structure (SMILES): Nc1ncnc2c1c(I)cn2[C@@H]1O[C@H](CO)[C@@H](O)[C@H]1O [5-IT, 5-iodotubercidin]
- increase in BrdU+ β-cells in endogenous NSG pancreatic islets [1]: ~2.5 fold
- remaining activity CLK4 (CLK4; 100 nmol/L): < 10%
- pIC50 (CLK4; read-out: IC50 CLK4, ATP within 15 μmol/L of apparent KM): 7.85
- p27KIP phosphorylation [2]: decrease
- remaining activity CLK3 (CLK3; 100 nmol/L): < 10%
- pIC50 (CLK3; read-out: IC50 CLK3, ATP within 15 μmol/L of apparent KM): 6.71
- proliferation in liver, adipose, muscle and kidney tissue, treated vs control [3]: no significant differences
- proliferation of all cell types in the heterogeneous culture system [4]: did not induce proliferation of all cell types
- remaining activity CLK2 (CLK2; 100 nmol/L): < 10%
- pIC50 (CLK2; read-out: IC50 CLK2, ATP within 15 μmol/L of apparent KM): 8.00
- increase in α-cell mass predicted by gene expression results (intact human islets; 95% CI 4.6–7.5): 6.1%
- β-cell mass increase that could account for gene expression changes (intact human islets; 95% CI 5.8–9.2): 7.5%
- increase in BrdU incorporation in β-cells of human islet grafts (human β-cells; P < 0.01): approximately fivefold
- increase in Ki67 staining of β-cells of human islet grafts (human β-cells; P < 0.05): approximately sixfold
- increase in PDX1/BrdU double-positive cells in human islet grafts (human β-cells; P < 0.05): approximately fourfold
- increase in PDX1/Ki67 double-positive cells in human islet grafts (human β-cells; P < 0.05): approximately sixfold
- increase in pHH3 immunostaining of β-cells of human islet grafts (human β-cells; P < 0.05): ~10 fold
- remaining activity DYRK1A (DYRK1A): < 10%
- effect on primary rat neurons in culture (primary rat neurons): no effect
- remaining activity DYRK3 (DYRK3; 100 nmol/L): < 10%
- pIC50 (DYRK3; read-out: IC50 DYRK3, ATP within 15 μmol/L of apparent KM): 8.52
- α-cell proliferation in endogenous mouse pancreas, treated vs nontreated [5]: no significant alterations
- remaining activity DYRK4 (DYRK4; 100 nmol/L): < 10%
- pIC50 (DYRK4; read-out: IC50 DYRK4, ATP within 15 μmol/L of apparent KM): 6.89
